Laboratory results reported in ChEMBL document CHEMBL3608301, “Phenolic Compounds from Atriplex littoralis and Their Radiation-Mitigating Activity” (J Nat Prod, 2015).

How the values were obtained:
[1] = test system: PBL; experiment: Radioprotective activity in 2-Gy gamma irradiated human PBL assessed as frequency of micronuclei at 3 uM treated for 2 to 19 hrs followed by compound washout measured after 72 hrs by cytochalasin-B-blocked micronucleus assay relative to control; format: functional
Outline: (§1)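 Venous blood from five healthy male volunteers was γ-irradiated at 2 Gy (0.45 Gy/min) at room temperature and cultured. Compounds (0.8−7.4 μM final) were added 2 to 19 h after irradiation, at 37 °C. Cultures were then rinsed and moved to fresh RPMI 1640 for 72 h. Cytokinesis-block micronucleus assay: ≥1000 binucleated cells scored per sample (Countryman–Heddle criteria). Controls were non-treated irradiated cultures; one-way ANOVA with Tukey test.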

[2] = test system: PBL; experiment: Radioprotective activity in 2-Gy gamma irradiated human PBL assessed as incidence of micronuclei in 1000 binucleated cells at 3 uM treated for 2 to 19 hrs followed by compound washout measured after 72 hrs by cytochalasin-B-blocked micronucleus assay (reference value: 183 +/- 9.6); format: functional; outline: as §1
[3] = test system: PBL; experiment: Radioprotective activity in 2-Gy gamma irradiated human PBL assessed as incidence of micronuclei in binucleated cells at 3 uM treated for 2 to 19 hrs followed by compound washout measured after 72 hrs by cytochalasin-B-blocked micronucleus assay (reference value: 1.2 +/- 0.03); format: functional; outline: as §1
[4] = test system: PBL; experiment: Radioprotective activity in 2-Gy gamma irradiated human PBL assessed as binucleated cells with micronuclei at 3 uM treated for 2 to 19 hrs followed by compound washout measured after 72 hrs by cytochalasin-B-blocked micronucleus assay (reference value: 15.5 +/- 0.6%); format: functional; outline: as §1
[5] = test system: PBL; experiment: Toxicity in 2-Gy gamma irradiated human PBL assessed as cytokinesis-block proliferation index at 3 uM treated for 2 to 19 hrs followed by compound washout measured after 72 hrs (reference value: 1.6 +/- 0.1); format: cell-based
[6] = test system: PBL; experiment: Radioprotective activity in 2-Gy gamma irradiated human PBL assessed as binucleated cells with micronuclei at 3.1 uM treated for 2 to 19 hrs followed by compound washout measured after 72 hrs by cytochalasin-B-blocked micronucleus assay (reference value: 15.5 +/- 0.6%); format: functional; outline: as §1
[7] = test system: PBL; experiment: Toxicity in 2-Gy gamma irradiated human PBL assessed as cytokinesis-block proliferation index at 1.5 uM treated for 2 to 19 hrs followed by compound washout measured after 72 hrs (reference value: 1.6 +/- 0.1); format: cell-based
[8] = test system: PBL; experiment: Radioprotective activity in 2-Gy gamma irradiated human PBL assessed as frequency of micronuclei at 3.1 uM treated for 2 to 19 hrs followed by compound washout measured after 72 hrs by cytochalasin-B-blocked micronucleus assay relative to control; format: functional; outline: as §1
[9] = test system: PBL; experiment: Radioprotective activity in 2-Gy gamma irradiated human PBL assessed as incidence of micronuclei in binucleated cells at 0.8 uM treated for 2 to 19 hrs followed by compound washout measured after 72 hrs by cytochalasin-B-blocked micronucleus assay (reference value: 1.2 +/- 0.03); format: functional; outline: as §1
[10] = test system: PBL; experiment: Radioprotective activity in 2-Gy gamma irradiated human PBL assessed as frequency of micronuclei at 0.8 uM treated for 2 to 19 hrs followed by compound washout measured after 72 hrs by cytochalasin-B-blocked micronucleus assay relative to control; format: functional; outline: as §1
[11] = test system: PBL; experiment: Radioprotective activity in 2-Gy gamma irradiated human PBL assessed as incidence of micronuclei in binucleated cells at 1.5 uM treated for 2 to 19 hrs followed by compound washout measured after 72 hrs by cytochalasin-B-blocked micronucleus assay (reference value: 1.2 +/- 0.03); format: functional; outline: as §1
[12] = test system: PBL; experiment: Radioprotective activity in 2-Gy gamma irradiated human PBL assessed as incidence of micronuclei in binucleated cells at 3.1 uM treated for 2 to 19 hrs followed by compound washout measured after 72 hrs by cytochalasin-B-blocked micronucleus assay (reference value: 1.2 +/- 0.03); format: functional; outline: as §1
[13] = test system: PBL; experiment: Radioprotective activity in 2-Gy gamma irradiated human PBL assessed as binucleated cells with micronuclei at 0.8 uM treated for 2 to 19 hrs followed by compound washout measured after 72 hrs by cytochalasin-B-blocked micronucleus assay (reference value: 15.5 +/- 0.6%); format: functional; outline: as §1
[14] = test system: PBL; experiment: Radioprotective activity in 2-Gy gamma irradiated human PBL assessed as frequency of micronuclei at 1.5 uM treated for 2 to 19 hrs followed by compound washout measured after 72 hrs by cytochalasin-B-blocked micronucleus assay relative to control; format: functional; outline: as §1
[15] = test system: PBL; experiment: Toxicity in 2-Gy gamma irradiated human PBL assessed as cytokinesis-block proliferation index at 0.8 uM treated for 2 to 19 hrs followed by compound washout measured after 72 hrs (reference value: 1.6 +/- 0.1); format: cell-based
[16] = test system: PBL; experiment: Radioprotective activity in 2-Gy gamma irradiated human PBL assessed as incidence of micronuclei in 1000 binucleated cells at 0.8 uM treated for 2 to 19 hrs followed by compound washout measured after 72 hrs by cytochalasin-B-blocked micronucleus assay (reference value: 183 +/- 9.6); format: functional; outline: as §1
[17] = test system: PBL; experiment: Radioprotective activity in 2-Gy gamma irradiated human PBL assessed as incidence of micronuclei in 1000 binucleated cells at 3.1 uM treated for 2 to 19 hrs followed by compound washout measured after 72 hrs by cytochalasin-B-blocked micronucleus assay (reference value: 183 +/- 9.6); format: functional; outline: as §1
[18] = test system: PBL; experiment: Toxicity in 2-Gy gamma irradiated human PBL assessed as cytokinesis-block proliferation index at 3.1 uM treated for 2 to 19 hrs followed by compound washout measured after 72 hrs (reference value: 1.6 +/- 0.1); format: cell-based
[19] = test system: PBL; experiment: Radioprotective activity in 2-Gy gamma irradiated human PBL assessed as binucleated cells with micronuclei at 1.5 uM treated for 2 to 19 hrs followed by compound washout measured after 72 hrs by cytochalasin-B-blocked micronucleus assay (reference value: 15.5 +/- 0.6%); format: functional; outline: as §1
[20] = test system: PBL; experiment: Radioprotective activity in 2-Gy gamma irradiated human PBL assessed as incidence of micronuclei in 1000 binucleated cells at 1.5 uM treated for 2 to 19 hrs followed by compound washout measured after 72 hrs by cytochalasin-B-blocked micronucleus assay (reference value: 183 +/- 9.6); format: functional; outline: as §1

Row | Compound | Activity [1] [%] | Activity [2] | Activity [3] | Activity [4] [%] | Activity [5] | Activity [6] [%] | Activity [7] | Activity [8] [%] | Activity [9] | Activity [10] [%] | Activity [11] | Activity [12] | Activity [13] [%] | Activity [14] [%] | Activity [15] | Activity [16] | Activity [17] | Activity [18] | Activity [19] [%] | Activity [20]
1 | CO[C@@]12[C@H](COC(N)=O)C3=C(C(=O)C(C)=C(N)C3=O)N1C[C@@H]1N[C@@H]12 [MITOMYCIN] | 123.5 | 226.1 | 1.3 | 17.9 | 1.6 | – | – | – | – | – | – | – | – | – | – | – | – | – | – | –
2 | COc1cc(-c2oc3cc4c(c(O)c3c(=O)c2O[C@@H]2O[C@H](CO[C@@H]3O[C@@H](C)[C@H](O)[C@@H](O)[C@H]3O)[C@@H](O)[C@H](O)[C@H]2O)OCO4)ccc1O | – | – | – | – | – | 11.7 | 1.6 | 77.3 | 1.2 | 69.2 | 1.2 | 1.2 | 11.2 | 71.7 | 1.6 | 126.6 | 141.4 | 1.6 | 10.8 | 131.3
3 | C[C@@H]1O[C@@H](O[C@H]2[C@H](Oc3c(-c4ccc(O)c(O)c4)oc4cc5c(c(O)c4c3=O)OCO5)O[C@H](CO)[C@@H](O)[C@@H]2O)[C@H](O)[C@H](O)[C@H]1O | – | – | – | – | – | 15.3 | 1.7 | 102.2 | 1.2 | 98.9 | 1.3 | 1.2 | 15.1 | 97.7 | 1.7 | 181 | 187 | 1.7 | 14.1 | 178.8
